Experimental data gathered from unrelated publications.
Lines come from different studies, so protocols differ.
CDK5 with p35: Cyclin-dependent kinase 5, with p35 (CDK5, Homo sapiens, UniProt Q00535)
CDK5 with p25: Cyclin-dependent kinase 5, with p25 (CDK5, Homo sapiens, UniProt Q00535)
CDK5: Cyclin-dependent kinase 5 (CDK5, Homo sapiens, UniProt Q00535)

O=C1Nc2ccc(Cl)cc2C1=Cc1cc(Cl)c(O)c(Cl)c1 — remaining signal (CDK5 with p35; cell-free assay; 0.5 µM): 94.5%
Cc1cc(NC(=O)c2cccc3cc(-c4cccc5[nH]nc(N)c45)ccc23)ccc1F — activity vs control (CDK5 with p25; enzyme activity, inhibitor; 0.1 µM): 94%
CCCOc1ccc(OC)c(F)c1C(=O)c1ccc(C(=O)N[C@@H]2CNC[C@H]2NC(=O)c2ccc3[nH]ncc3c2)cc1 — remaining activity (CDK5 with p25; enzyme activity, inhibitor; 0.75 µM): 85%
N#CCCc1ccc2c(c1)-c1[nH]c3ccc([N+](=O)[O-])cc3c1CC(=O)N2 — remaining signal (CDK5 with p35; cell-free assay; 0.5 µM): 2.6%
CC[C@H](C)[C@H](NC(=O)[C@H](CCC(N)=O)NC(=O)[C@H](CC(C)C)NC(=O)[C@H](CCSC)NC(=O)[C@H](CCCCN)NC(=O)[C@H](CO)NC(=O)[C@H](CO)NC(=O)[C@H](CCSC)NC(=O)[C@H](CC(C)C)NC(=O)[C@H](CC(N)=O)NC(=O)[C@@H](NC(=O)[C@@H](NC(=O)[C@H](CO)NC(=O)[C@H](CC(C)C)NC(=O)[C@H](CS)NC(=O)[C@H](CCCNC(=N)N)NC(=O)[C@H](CC(=O)O)NC(=O)[C@H](Cc1c[nH]c2ccccc12)NC(=O)[C@H](Cc1ccccc1)NC(=O)[C@H](C)NC(=O)[C@H](CCC(=O)O)NC(=O)[C@@H](N)CCCCN)C(C)C)[C@@H](C)CC)C(=O)N[C@@H](CC(N)=O)C(=O)N[C@@H](C)C(=O)O — remaining activity (CDK5 with p25; enzyme activity, inhibitor, radiometric; 10 µM, 20 min): 87%
COc1ccc2c(c1)O[C@@H](c1ccc(OC)c(OC)c1)C[C@H]2NC(=O)C1(c2ccc3c(c2)OC(F)(F)O3)CC1 — remaining binding (CDK5; cell-free assay, competition with immobilised ligand; 1 µM): 100%
CC(C)c1ccc(NC(=O)c2cccs2)c(-c2nc3ccccc3[nH]c2=O)c1 — activity vs control (CDK5 with p25; enzyme activity, inhibitor; 1 µM): 95%
C[C@H](c1ccnc(Nc2nc3ccc(-c4cc(N(C)C)ncn4)cc3[nH]2)c1)N1CCN(C(=O)CC(F)(F)F)CC1 — remaining binding (CDK5; cell-free assay, competition with immobilised ligand; 0.1 µM): 86%
N[C@H]1CCN(c2nccc(-c3cnn4ncccc34)n2)C1 — remaining binding (CDK5; binding; 1 µM): 100%
CN(C)C1CCN(CC#Cc2nn(C3CCCC3)c3nc(NCc4ccccc4)ncc23)C1 (stereo not shown) — inhibition (CDK5 with p25; enzyme activity, inhibitor, FRET; 1 µM): 3%
N#Cc1ccc(Nc2ccc3[nH]c(=O)[nH]c3c2)c(Cl)c1 — remaining binding (CDK5; cell-free assay, competition with immobilised ligand; 1 µM): 100%
O=C1NC(=O)c2cc(Nc3ccc(F)cc3)c(Nc3ccc(F)cc3)cc21 — remaining signal (CDK5 with p35; cell-free assay; 0.5 µM): 98.5%
Cc1ccc(NC(=O)c2ccc(C)c(C(F)(F)F)c2)cc1C#Cc1nn(C2CCC(O)CC2)c2ncnc(N)c12 (stereo not shown) — remaining signal (CDK5 with p35; cell-free assay; 10 µM): 127%
CS(=O)(=O)c1cc(C2(NC(=O)c3cncc4c3cnn4-c3ccc(F)cc3)CC2)ccn1 — remaining binding (CDK5; cell-free assay, competition with immobilised ligand; 1 µM): 100%
Oc1ccc(-c2nc(-c3ccncc3)c(-c3ccc(F)cc3)[nH]2)cc1 — remaining signal (CDK5 with p35; cell-free assay; 0.5 µM): 97.3%
CS(=O)(=O)N1CCCC(NC(=O)[C@H](CCC2CCCCC2)NC(=O)c2ccc(CNc3ncnc4c3nnn4-c3ccccc3)cc2)C1 (stereo partly shown) — remaining binding (CDK5; cell-free assay, competition with immobilised ligand; 0.1 µM): 94%
Nc1nc(Nc2ccc(S(N)(=O)=O)cc2)nn1C(=O)c1c(F)cccc1F — remaining signal (CDK5 with p35; cell-free assay; 0.5 µM): 0.212%
Cc1ccc(C(=O)NCc2ccsc2)cc1C#Cc1cn(C(C)C)c2ncnc(N)c12 — activity vs control (CDK5 with p25; enzyme activity, inhibitor; 1 µM): 95%
NS(=O)(=O)c1cc(NC(=O)Cc2ccccc2)ccc1Oc1cccc(Cl)c1 — remaining binding (CDK5; cell-free assay, competition with immobilised ligand; 1 µM): 61%
